ChEMBL document CHEMBL3526048, “In vitro metabolism of rivoglitazone, a novel peroxisome proliferator-activated receptor γ agonist, in rat, monkey, and human liver microsomes and freshly isolated hepatocytes” (Drug Metab Dispos, 2011)

Assays:
Cytochrome P450 2D6 = Cytochrome P450 2D6 (Homo sapiens, UniProt P10635); test: Activity of human CYP2D6 expressed in microsomes isolated from baculovirus infected insect cell assessed as enzyme-mediated compound formation treated with [14C]-rivoglitazone at 20 uM after 2 hrs by radio-HPLC/LC-MS/MS analysis in presence of NADPH-generating system; type: ADME
Cytochrome P450 2D6, sequence (P10635 whole entry): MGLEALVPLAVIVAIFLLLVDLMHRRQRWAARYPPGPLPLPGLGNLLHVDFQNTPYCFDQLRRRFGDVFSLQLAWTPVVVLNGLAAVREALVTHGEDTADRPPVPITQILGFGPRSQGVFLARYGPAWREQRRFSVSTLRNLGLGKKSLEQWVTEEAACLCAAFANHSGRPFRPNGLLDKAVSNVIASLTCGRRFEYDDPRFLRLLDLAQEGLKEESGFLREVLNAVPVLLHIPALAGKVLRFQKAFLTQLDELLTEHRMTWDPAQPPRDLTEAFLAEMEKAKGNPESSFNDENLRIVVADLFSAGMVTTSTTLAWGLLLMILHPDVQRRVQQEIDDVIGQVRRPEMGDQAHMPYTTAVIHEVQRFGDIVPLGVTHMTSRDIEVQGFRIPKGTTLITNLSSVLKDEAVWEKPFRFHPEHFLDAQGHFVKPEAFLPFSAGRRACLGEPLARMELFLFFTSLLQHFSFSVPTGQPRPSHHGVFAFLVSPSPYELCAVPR
Procedure, shortened: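 Baculovirus-insect-cell microsomes expressing the human CYP (1 mg/ml protein) were incubated with [14C]rivoglitazone (20 μM) in 50 mM potassium phosphate (pH 7.4) or 100 mM Tris-HCl (pH 7.5) with an NADPH-generating system (2 mM NADP+, 20 mM glucose 6-phosphate, 2 units/ml G6PDH, 10 mM MgCl2) for 2 h at 37°C. Insect-cell control supersomes served as the control. Reactions were stopped with acetonitrile, and the concentrated supernatants were analysed by radio-HPLC, LC-MS and LC-MS/MS.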

[1] = target: T1, UDP-glucuronosyltransferase 1A3 (Homo sapiens, UniProt P35503); test: Activity of human UGT1A3 expressed in microsomes isolated from baculovirus infected insect cell assessed as enzyme-mediated 3-(4-((6-methoxy-1-methyl-1H-benzo[d]imidazol-2-yl)methoxy)phenyl)-2-(methylsulfonyl)propanamide formation at 20 uM after 4 hrs by radio-HPLC/LC-MS/MS analysis in presence of NADPH-generating system/SAM; type: ADME
T1 sequence (P35503 whole entry): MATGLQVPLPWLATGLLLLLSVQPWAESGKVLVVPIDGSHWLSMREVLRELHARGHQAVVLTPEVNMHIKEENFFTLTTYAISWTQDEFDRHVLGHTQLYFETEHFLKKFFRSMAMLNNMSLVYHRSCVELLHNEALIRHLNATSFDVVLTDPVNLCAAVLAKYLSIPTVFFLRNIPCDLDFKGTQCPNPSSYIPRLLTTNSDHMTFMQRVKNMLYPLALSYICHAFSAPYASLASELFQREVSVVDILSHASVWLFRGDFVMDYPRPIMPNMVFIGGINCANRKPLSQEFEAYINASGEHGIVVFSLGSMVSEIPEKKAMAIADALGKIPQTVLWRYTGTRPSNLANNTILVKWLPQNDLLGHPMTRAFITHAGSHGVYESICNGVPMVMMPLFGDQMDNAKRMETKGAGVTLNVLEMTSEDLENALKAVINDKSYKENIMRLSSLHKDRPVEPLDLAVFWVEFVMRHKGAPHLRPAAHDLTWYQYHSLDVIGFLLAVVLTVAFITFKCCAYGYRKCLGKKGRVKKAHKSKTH

[2] = Drug metabolism in rat hepatocytes assessed as formation of (2S,3S,4S,5R,6R)-3,4,5-trihydroxy-6-(5-(4-((6-methoxy-1-methyl-1H-benzo[d]imidazol-2-yl)methoxy)benzyl)-2,4-dioxothiazolidin-3-yl)tetrahydro-2H-pyran-2-carboxylic acid at 30 uM after 3 hrs by radio-HPLC/LC-MS/MS analysis; type: ADME, cell-based, Hepatocyte
Cytochrome P450 1A2 = target: T2, Cytochrome P450 1A2 (Homo sapiens, UniProt P05177); test: Activity of human CYP1A2 expressed in microsomes isolated from baculovirus infected insect cell assessed as enzyme-mediated 5-(4-((6-hydroxy-1-methyl-1H-benzo[d]imidazol-2-yl)methoxy)benzyl)thiazolidine-2,4-dione formation at 20 uM after 2 hrs by radio-HPLC/LC-MS/MS analysis in presence of NADPH-generating system and NADPH-generating system/SAM; type: ADME
T2 sequence (P05177 whole entry): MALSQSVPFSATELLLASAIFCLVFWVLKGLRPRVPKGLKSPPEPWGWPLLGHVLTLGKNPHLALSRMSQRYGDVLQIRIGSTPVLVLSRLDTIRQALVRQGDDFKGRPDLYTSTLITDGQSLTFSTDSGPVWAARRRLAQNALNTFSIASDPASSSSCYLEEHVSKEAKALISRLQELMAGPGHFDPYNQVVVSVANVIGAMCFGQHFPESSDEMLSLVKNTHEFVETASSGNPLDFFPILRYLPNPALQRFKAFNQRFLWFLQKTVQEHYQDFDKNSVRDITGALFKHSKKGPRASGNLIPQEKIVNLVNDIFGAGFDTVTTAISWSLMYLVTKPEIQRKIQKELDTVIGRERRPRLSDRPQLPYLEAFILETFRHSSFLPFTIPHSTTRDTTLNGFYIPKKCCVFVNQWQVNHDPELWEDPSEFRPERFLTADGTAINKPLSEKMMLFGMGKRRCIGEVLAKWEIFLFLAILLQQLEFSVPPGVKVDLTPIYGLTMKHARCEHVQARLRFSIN
Procedure, shortened: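 Baculovirus/insect-cell microsomes expressing single human CYPs, 1 mg/ml protein, with 50 mM potassium phosphate (pH 7.4) or 100 mM Tris-HCl (pH 7.5). NADPH-generating system: 2 mM NADP⁺, 20 mM glucose 6-phosphate, 2 units/ml G6PDH, 10 mM MgCl₂. [¹⁴C]rivoglitazone at 20 μM, 2 h at 37°C with shaking. Control used insect-cell control supersomes. Stopped with acetonitrile; supernatant concentrated under nitrogen; metabolites analysed by radio-HPLC, LC-MS and LC-MS/MS.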

[3] = target: T1, UDP-glucuronosyltransferase 1A3; test: Activity of human UGT1A3 expressed in microsomes isolated from baculovirus infected insect cell assessed as enzyme-mediated 3-(4-((6-methoxy-1-methyl-1H-benzo[d]imidazol-2-yl)methoxy)phenyl)-2-(methylthio)propanoic acid formation at 20 uM after 4 hrs by radio-HPLC/LC-MS/MS analysis in presence of NADPH-generating system/SAM and UDPGA/SAM in presence of UDPGA and UDPGA/SAM; type: ADME
Cytochrome P450 2C8 = target: T3, Cytochrome P450 2C8 (Homo sapiens, UniProt P10632); test: Activity of human CYP2C8 expressed in microsomes isolated from baculovirus infected insect cell assessed as enzyme-mediated (2S,3S,4S,5R,6R)-3,4,5-trihydroxy-6-(5-(4-((6-methoxy-1-methyl-1H-benzo[d]imidazol-2-yl)methoxy)benzyl)-2,4-dioxothiazolidin-3-yl)tetrahydro-2H-pyran-2-carboxylic acid formation at 20 uM after 2 hrs by radio-HPLC/LC-MS/MS analysis in presence of UDPGA and UDPGA/SAM; type: ADME
T3 sequence (P10632 whole entry): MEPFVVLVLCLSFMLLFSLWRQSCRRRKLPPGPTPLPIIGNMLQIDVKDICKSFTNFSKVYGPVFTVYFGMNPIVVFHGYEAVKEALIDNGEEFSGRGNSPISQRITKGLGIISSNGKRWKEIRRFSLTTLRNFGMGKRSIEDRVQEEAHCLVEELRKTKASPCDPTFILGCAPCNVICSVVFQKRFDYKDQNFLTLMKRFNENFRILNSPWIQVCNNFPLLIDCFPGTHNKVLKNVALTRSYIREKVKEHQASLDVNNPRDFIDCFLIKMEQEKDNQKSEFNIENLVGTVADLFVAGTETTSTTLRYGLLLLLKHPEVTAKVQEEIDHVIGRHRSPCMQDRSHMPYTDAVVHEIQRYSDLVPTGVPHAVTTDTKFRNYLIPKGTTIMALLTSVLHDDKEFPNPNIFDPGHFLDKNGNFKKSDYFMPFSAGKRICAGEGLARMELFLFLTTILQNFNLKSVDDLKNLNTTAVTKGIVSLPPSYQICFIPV

[4] = target: T1, UDP-glucuronosyltransferase 1A3; test: Activity of human UGT1A3 expressed in microsomes isolated from baculovirus infected insect cell assessed as enzyme-mediated 2-mercapto-3-(4-((6-methoxy-1-methyl-1H-benzo[d]imidazol-2-yl)methoxy)phenyl)propanoic acid formation at 20 uM after 4 hrs by radio-HPLC/LC-MS/MS analysis in presence of UDPGA, UDPGA/SAM and NADPH-generating system in presence of UDPGA and UDPGA/SAM; type: ADME
Procedure, shortened: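 Alamethicin (50 μg/mg protein, 15 min on ice) pretreated expressed human UGT microsomes (1 mg/ml protein) from baculovirus-infected insect cells. Incubation with [¹⁴C]rivoglitazone (20 μM) in 100 mM Tris-HCl (pH 7.5) with 10 mM MgCl₂, started by 5 mM UDPGA, 4 h at 37°C with shaking. UGT insect-cell control supersomes were run alongside. Acetonitrile stop, concentrated supernatant analysed by radio-HPLC, LC-MS and LC-MS/MS.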

Structure (SMILES): COc1ccc2nc(COc3ccc(CC(S)C(=O)O)cc3)n(C)c2c1 (configuration not stated)
- Drug metabolism (Cytochrome P450 2D6): metabolite_detected

Structure (SMILES): COc1ccc2nc(COc3ccc(C[14CH]4SC(=O)NC4=O)cc3)n(C)c2c1.Cl (racemic)
- Drug metabolism [1]: metabolite_not_detected
- Drug metabolism [2]: metabolite_detected
- Drug metabolism (Cytochrome P450 1A2): metabolite_detected
- Drug metabolism [3]: metabolite_not_detected
- Drug metabolism (Cytochrome P450 2C8): metabolite_not_detected
- Drug metabolism [4]: metabolite_detected
